Test results taken from ChEMBL document CHEMBL5104102, “Discovery of FtsZ inhibitors by virtual screening as antibacterial agents and study of the inhibition mechanism” (RSC Med Chem, 2022).
In brackets after ≈: the same amount, converted by molar mass.

Tests used:
[1] = test system: Staphylococcus aureus; test: Synergistic antibacterial activity against methicillin-resistant Staphylococcus aureus BAA 41 assessed as FICI incubated for 18 hrs in presence of PC190723 by checkerboard assay; format: functional
In short: (§1)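 Checkerboard against MRSA BAA 41. Compound two-fold serially diluted across the plate and methicillin down it. Inoculum 5 × 10^5 CFU mL−1, with untreated-cell columns. Incubated at 37 °C for 16–24 h and growth read as A600. FICI computed from the combined MICs, and <0.5 taken as synergy.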

[2] = test system: Staphylococcus aureus; test: Antibacterial activity against methicillin-resistant Staphylococcus aureus BAA 41 assessed as inhibition of bacterial growth incubated for 18 hrs by CLSI protocol based two fold serial dilution method; format: functional
In short: (§2)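 CAMHB culture grown overnight at 37 °C with shaking at 250 rpm, diluted 10-fold, and grown 2 h. Inoculum set to 5 × 10^6 CFU mL−1 by A600. Compounds in DMSO were serially diluted two-fold, with 1% DMSO per well. Read at A600 after 18 h at 37 °C. MIC is the lowest concentration giving A600 < 0.1. Run in duplicate.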

[3] = test system: Staphylococcus aureus; test: Antibacterial activity against methicillin-resistant Staphylococcus aureus BAA 44 assessed as inhibition of bacterial growth incubated for 18 hrs by CLSI protocol based two fold serial dilution method; format: functional; in short: as §2
[4] = test system: Staphylococcus aureus; test: Synergistic antibacterial activity against methicillin-resistant Staphylococcus aureus BAA 41 assessed as inhibition of bacterial growth incubated for 18 hrs in presence of PC190723 by checkerboard assay; format: functional
[5] = test system: Staphylococcus aureus; test: Antibacterial activity against methicillin-resistant Staphylococcus aureus BAA 1720 assessed as inhibition of bacterial growth incubated for 18 hrs by CLSI protocol based two fold serial dilution method; format: functional; in short: as §2
[6] = test system: Staphylococcus aureus; test: Antibacterial activity against methicillin-resistant Staphylococcus aureus ATCC 33591 assessed as inhibition of bacterial growth incubated for 18 hrs by CLSI protocol based two fold serial dilution method; format: functional; in short: as §2
[7] = test system: Staphylococcus aureus; test: microbe, parasite or virus in culture; conditions: BAA 41, 18 h
[8] = test system: Staphylococcus aureus; test: microbe, parasite or virus in culture; conditions: BAA 41, 18 h; remark: listed apart in the source
[9] = test system: Staphylococcus aureus; test: Antibacterial activity against methicillin-resistant Staphylococcus aureus ATCC 33592 assessed as inhibition of bacterial growth incubated for 18 hrs by CLSI protocol based two fold serial dilution method; format: functional; in short: as §2
[10] = test system: Staphylococcus aureus; test: Antibacterial activity against methicillin-resistant Staphylococcus aureus ATCC 43300 assessed as inhibition of bacterial growth incubated for 18 hrs by CLSI protocol based two fold serial dilution method; format: functional; in short: as §2
[11] = test system: Staphylococcus aureus; test: Synergistic antibacterial activity against methicillin-resistant Staphylococcus aureus BAA 41 assessed as FICI incubated for 18 hrs in presence of S2163 by checkerboard assay; format: functional; in short: as §1
[12] = test system: Staphylococcus aureus; test: Synergistic antibacterial activity against methicillin-resistant Staphylococcus aureus BAA 41 assessed as FICI incubated for 18 hrs in presence of S2727 by checkerboard assay; format: functional; in short: as §1
[13] = test system: Staphylococcus aureus; test: Antibacterial activity against Staphylococcus aureus 29213 assessed as inhibition of bacterial growth incubated for 18 hrs by CLSI protocol based two fold serial dilution method; format: functional
In short: (§3)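 S. aureus ATCC 29213 was grown in CAMHB and tested by CLSI-based broth microdilution. An overnight culture (37 °C, 250 rpm) was diluted tenfold, grown 2 h, and set to 5 × 10^6 CFU mL−1. Cells were added to two-fold serial compound dilutions (1% DMSO) and incubated 18 h at 37 °C. Read-out was A600, in duplicate. MIC was the lowest concentration with A600 < 0.1.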

[14] = test system: Bacillus subtilis; test: Antibacterial activity against Bacillus subtilis 168 assessed as inhibition of bacterial growth incubated for 18 hrs by CLSI protocol based two-fold serial dilution assay; format: functional
In short: as §3, with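 “B. subtilis 168 or E. coli” for “S. aureus”, “25922” for “29213”, “MHB” for “CAMHB”, “mL−1 by A600.” for “mL−1.”, “giving” for “with”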

[15] = test system: Escherichia coli; test: Antibacterial activity against Escherichia coli 25922 assessed as inhibition of bacterial growth incubated for 18 hrs by CLSI protocol based two fold serial dilution method; format: functional
In short: as §3, with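 “B. subtilis 168 or E. coli” for “S. aureus”, “25922” for “29213”, “MHB” for “CAMHB”, “mL−1 by A600.” for “mL−1.”, “giving” for “with”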

SMILES | fractional inhibitory concentration index (FICI) [1] | MIC [2] [µg/mL] | MIC [3] [µg/mL] | MIC [4] [µg/mL] | MIC [5] [µg/mL] | MIC [6] [µg/mL] | MIC [7] [µg/mL] | MIC [8] [µg/mL] | MIC [9] [µg/mL] | MIC [10] [µg/mL] | fractional inhibitory concentration index (FICI) [11] | fractional inhibitory concentration index (FICI) [12] | MIC [13] [µg/mL] | MIC [14] [µg/mL] | MIC [15] [µg/mL]
COc1cccc(OC)c1C(=O)N[C@@H]1C(=O)N2[C@@H]1SC(C)(C)[C@@H]2C(=O)O [METHICILLIN] | 0.52 | 1020 (≈ 2690 µM) | 512 (≈ 1350 µM) | 4 | 256 (≈ 673 µM) | 512 (≈ 1350 µM) | 1 (≈ 2.63 µM) | 4 (≈ 10.5 µM) | 256 (≈ 673 µM) | 256 (≈ 673 µM) | >1 | 0.5 | – | – | –
Cc1cnc(-c2cc(N3CCN(C(=O)CCS(C)(=O)=O)CC3)ncc2Cl)c(C)c1 | – | – | – | – | – | – | – | – | – | – | – | – | > 128 | > 128 | > 128
COc1ccccc1S(=O)(=O)Nc1ccc2c(c1)CN(C)C(=O)N2 | – | – | – | – | – | – | – | – | – | – | – | – | > 128 | > 128 | > 128
CCOC(=O)C(CCc1ccccc1)NC(C)C(=O)N1Cc2ccccc2CC1C(=O)O.Cl (stereo not given) | – | – | – | – | – | – | – | – | – | – | – | – | > 128 | > 128 | > 128
CN(C)C(=O)[C@H](O)[C@H](Cc1ccccc1)NC(=O)c1cc2cc(Cl)ccc2[nH]1 | – | > 128 | > 128 | – | > 128 | > 128 | – | – | > 128 | 32 (≈ 80 µM) | – | – | > 128 | 16 (≈ 40 µM) | > 128
